Among the data in the RNAGym collection of RNA variant scans (doi:10.1126/science.aae0568) are yeast fitness values, retold here.

B1: tRNA (parent)
chain: GUUCCGUUGGCGUAAUGGUAACGCGUCUCCCUCCUAAGGAGAAGACUGCGGGUUCGAGUCCCGUACGGAACG

Variants at the floor of the assay were thinned out.

Variants of B1 are the subject of this series. As to the kind of experiment: yeast fitness relative to wild type (ratio to wild type); higher = fitter; tRNA-Arg(CCU), competitive growth, 37 C, YPD. In a few lines: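 A pool of Saccharomyces cerevisiae strains, each with a tRNA-Arg(CCU) gene variant at the native genomic locus, was competed in YPD at 37°C for 24 hours across six parallel replicates. The variants had been chemically synthesised at a 3% per-site mutation rate over 69 sites, and gene amplicons before and after competition were read by 100-nucleotide paired-end sequencing. Darwinian fitness relative to wild type rested on changes in genotype frequencies. Genotypes required ≥ 100 starting reads, and estimates < 0.5 were set to 0.5.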
For the variant C11A G25C C29U U54C A65C A70U, the yeast fitness was at most 0.5.
Then C11A U16C G18C A36G G56C, with at most 0.5.
For the variant C11A C61U A70C, the yeast fitness was at most 0.5.
For the variant C11A G25A, the yeast fitness was determined as 0.572.
On to C11G A15G U26A U32A G38A A40C G52A, for which the yeast fitness was at most 0.5.
Then C11G A14C A15C A40C A70C, with at most 0.5.
For the variant C11A G18A C49A C62G, the yeast fitness was at most 0.5.
Take C11G A15C G18A C30G U47G G67A: the yeast fitness is 0.656.
Consider C11G A15U A36U, for which the yeast fitness was at most 0.5.
For C11A U28A C61G C62G, the yeast fitness came to 0.556.
Then C11G A15C A70C, with at most 0.5; and C11A G48A C55U, with at most 0.5.
Take C11G A15U A36U C66U: the yeast fitness was at most 0.5.
Then C11A G51A, with 0.618; and C11G A15U C24G A40G C62U A70C, with 0.614.
For the variant C11A U16C A21G G68A, the yeast fitness is at most 0.5.
In the case of C11A G41A A45U C55A, the yeast fitness is at most 0.5.
As for C11A U59C C61A C62U, the yeast fitness is at most 0.5.
On to C11A C62G A70U, for which the yeast fitness stood at 0.542.
Take C11A G50C: the yeast fitness was at most 0.5.
For the variant C11A U19C C60U, the yeast fitness was at most 0.5.
C11A G25C C29U A57G: the yeast fitness was at most 0.5.
As to C11A G18A A36G A42C C66U, the yeast fitness was determined as 0.658.
Regarding C11G A15G C33G A37G U54A, the yeast fitness was at most 0.5.
In the case of C11G A14G A20U C27G C29U C62U, the yeast fitness is at most 0.5.
Regarding C11A C62A C66U, the yeast fitness stood at 0.629.
The result for C11G A15U reads 0.594; that for C11A U13C C27A C60A, at most 0.5; that for C11G A14G A21U A36G, at most 0.5.
The result for C11A U13A A20G C61U A69C reads at most 0.5.
The result for C11A G23A U32C U47C reads at most 0.5.
With C11A U16C A21G C55A, the yeast fitness is at most 0.5.
Turning to C11A G25A C46G A57U, the yeast fitness is at most 0.5.
Consider C11A U13G C24G C34G G52A, for which the yeast fitness was at most 0.5.
In the case of C11G A14G, the yeast fitness came out at 0.529.
Consider C11G A20G G44C U54C C62A, for which the yeast fitness was found to be 0.87.
In the case of C11G A14U C34A A69C, the yeast fitness was at most 0.5.
With C11A G12A C66A, the yeast fitness is at most 0.5.
As for C11A C62G, the yeast fitness came to 0.552.
The result for C11G A14G G39C C55U reads at most 0.5; that for C11A G23C C33U A43U A45C G58A A69C, at most 0.5; that for C11A C55U G63A C66G, at most 0.5.
C11G A14G G41A: the yeast fitness is at most 0.5.
For the variant C11G A14C A42U G51C C60U, the yeast fitness was at most 0.5.
In the case of C11A G25A A43G A65C, the yeast fitness is at most 0.5.
On to C11A U59A, for which the yeast fitness stood at 0.629.
For C11G A14G U26A U35A, the yeast fitness is at most 0.5.
Consider C11A U16C C33U A37C, for which the yeast fitness is at most 0.5.
For the variant C11A U32A, the yeast fitness is at most 0.5.
Consider C11G, for which the yeast fitness was determined as 0.661.
C11A G39A C62A: the yeast fitness is at most 0.5.
As for C11A G12C G63A, the yeast fitness was at most 0.5.
With C11A U64A, the yeast fitness is 0.635.
Consider C11A G25C C29U A65U, for which the yeast fitness is at most 0.5.
Then C11G A14U A36U G38C, with 0.553.
Then C11A U19G, with 0.669; and C11A G63A, with 0.681; and C11A G48A, with 0.642.
C11A G23C A42U: the yeast fitness was at most 0.5.
For C11G A14C C30G A45G U53C, the yeast fitness stood at 0.531.
In the case of C11A U13A A20G, the yeast fitness worked out at 0.561.
With C11A U13A A20U C29G A36G C46U G58A, the yeast fitness is at most 0.5.
The result for C11A C66U reads 0.569; that for C11A G25C C29U A65C A70U, 0.541; that for C11A U13C C49U U54C C61G C66U, 0.64.
With C11A G44C, the yeast fitness was determined as 0.59.
For the variant C11G A20G U32A, the yeast fitness is at most 0.5.
Turning to C11G A15G C22A U26A C55G, the yeast fitness was at most 0.5.
Regarding C11G A15U C22U U32C A42G, the yeast fitness is at most 0.5.
Then C11A U16C U32G G48A C49G C55A, with at most 0.5; and C11A G23U A36U, with at most 0.5.
In the case of C11A G67U, the yeast fitness came out at 0.584.
The result for C11A G23A C30U C31G reads at most 0.5; that for C11A G23C C49G, at most 0.5.
On to C11A G23C G39C C61A C62G A65U, for which the yeast fitness is at most 0.5.
For the variant C11G A15C C62G, the yeast fitness is at most 0.5.
Turning to C11A U35G, the yeast fitness turned out to be 0.514.
Regarding C11G A20G C49G, the yeast fitness was at most 0.5.
The result for C11G A15U C24G A40G G51A C60U G67A reads at most 0.5; that for C11G A20U C29A C30U C46G, at most 0.5.
Take C11A U16C C31U A69U: the yeast fitness was at most 0.5.
As to C11A U32C A70C, the yeast fitness worked out at 0.549.
As to C11A U47G U64C, the yeast fitness amounted to 0.531.
As for C11A G56A C66G, the yeast fitness was 0.533.
